Compound activity from PubChem BioAssay.
In the library only some 2.4% were active in any assay of this set; here they are far more common.
Jurkat NFkB inh: lowers PMA/ionomycin-induced NF-kB signal in Jurkat cells; AID 435003; 0.53% of 330,000 active; PMA/ionomycin-induced NF-kB luciferase reporter, luminescence; inhibition, % at 4 µM; in the data active = inhibition above about 50%
697 NFkB inh: lowers PMA/ionomycin-induced NF-kB signal in 697 B cells. 0.33% of 330,000 active. 697 B-cell NF-kB luciferase reporter, 16 h. inhibition, % at 4 µM; in the data active = inhibition above about 35%
aDG glyco act: increases alpha dystroglycan glycosylation; activation, % at 10 µM; Pro5-aDG cells, alpha-DG glycosylation AlphaScreen (IIH6); 0% Pro5, 100% B10-LARGE cell signal; 0.22% of 360,000 active; AID 624168;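 active = activation of at least 8% versus controls, or a plate z-score of at least 8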;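 note: Pro5 are CHO cells carrying HIG-tagged alpha-DG that lacks glycosylation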
NR2E3 ag-1: human photoreceptor-specific nuclear receptor agonism | CHO-S Gal4-NCOR/VP16-NR2E3 two-hybrid, luciferase | inhibition of corepressor binding, % at 3.98 µM | 0.35% of 360,000 active | AID 602229;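 active = inhibition above the mean of all tested compounds plus 3 SD, cut at about 70% in these data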;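 note: 0% = DMSO with NR2E3 transfected cells and 100% = cells lacking NR2E3 construct; higher means lower luciferase signal from less NR2E3 corepressor binding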
Target sequence (Q9Y5X4 whole entry, looked up, the tested form may be a part): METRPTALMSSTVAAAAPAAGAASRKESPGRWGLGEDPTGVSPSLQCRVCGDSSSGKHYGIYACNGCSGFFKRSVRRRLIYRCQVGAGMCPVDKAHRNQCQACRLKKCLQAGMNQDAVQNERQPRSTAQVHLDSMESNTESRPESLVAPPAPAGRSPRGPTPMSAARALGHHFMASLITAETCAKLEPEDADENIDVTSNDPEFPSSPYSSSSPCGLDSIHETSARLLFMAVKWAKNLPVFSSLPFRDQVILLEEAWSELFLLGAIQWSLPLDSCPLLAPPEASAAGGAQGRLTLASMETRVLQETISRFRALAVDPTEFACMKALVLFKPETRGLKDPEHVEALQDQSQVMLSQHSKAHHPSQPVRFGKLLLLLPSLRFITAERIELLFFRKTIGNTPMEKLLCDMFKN
NR2E3 ag-2: activates human photoreceptor nuclear receptor NR2E3. AID 2300. 0.12% of 320,000 active. inhibition of corepressor binding, % at 4.78 µM. GST-NR2E3/biotin-RetCOR TR-FRET, 1536-well. Q9Y5X4;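 active = percent inhibition above the cutoff of mean plus 3 SD of all tested compounds, set per screening campaign, cut at about 20% in these data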;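 note: 0% = DMSO wells and 100% = biotin wells as full block of FRET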
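Assay system: NR2E3–RetCOR corepressor complex. Quantity: 1.35 nM GST-NR2E3. Buffer or medium: pH 7.5 Tris-based buffer. Reagent: biotinylated RetCOR corepressor at 7 nM final. Schedule: 5 h at 4 °C. Detection: TR-FRET, emission read at 617 and 671 nm. Replicates: one well per compound, singlicate testing.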
MPTP inh: inhibitors of mitochondrial permeability transition pore. isolated mouse mitochondria, Ca2+ swelling absorbance, 30 min. inhibition, % at 10 µM. AID 602449. 1.4% of 360,000 active;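 active = inhibition of 50% or more, scaled per plate between neutral and stimulator controls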;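 note: 0% = DMSO wells given calcium and 100% = 1 mM EGTA wells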
697 NFkB conf: inhibitors of the PMA/ionomycin-induced NF-kB reporter in 697 B cells, retest | shares compounds with 697 NFkB inh | 697 B-cell NF-kB luciferase, 16 h | inhibition, % at 4 µM | 35% of 2,000 active | AID 449746; in the data active = inhibition mostly above about 28%, no sharp cut-off; inactive = mostly below about 22%
An asterisk follows results filed as active; i = inactive; nt = no result shown.

SMILES | Jurkat NFkB inh | 697 NFkB inh | aDG glyco act | NR2E3 ag-1 | NR2E3 ag-2 | MPTP inh | 697 NFkB conf
COC(=O)CSc1nnc(CNC(=O)c2ccc(S(=O)(=O)N3CCOCC3)cc2)n1C | 0 | -6 | 0 | 23 | -3 | -1 | nt
O=c1oc2ccccc2c(NCc2ccccc2)c1[N+](=O)[O-] | 1 | 10 | 0 | -21 | 0 | 4 | nt
CCc1ccc2oc(-c3cccc(N)c3)nc2c1 | -139 | -259 | 0 | -112 | 3 | 1 | -168
Cc1c(CCC(=O)NCCCn2ccnc2)c(=O)oc2c(C)c3oc4c(c3cc12)CCCC4 | 18 | 38* | 0 | 11 | -1 | -1 | 23*
COc1cc(OC)cc(-c2nnc(Nc3nc4c(F)cccc4s3)o2)c1 | 6 | 39* | 0 | 25 | -1 | 25 | 28
O=C(O)c1cc(NC(=O)c2ccc(Cl)c([N+](=O)[O-])c2)cc(C(=O)O)c1 | 4 | 6 | 0 | -3 | 1 | 0 | nt
O=C(NCC1CCCO1)C1c2ccccc2C(=O)N1C1CCCCCC1 (stereo not given) | -1 | 1 | 1 | -34 | 0 | 0 | nt
CCC(C)c1ccc(-c2cc(C(=O)OCC(=O)Nc3cc(C)on3)c3ccccc3n2)cc1 (stereo not given) | -54 | i | 0 | -96 | 1 | 0 | -486
N#Cc1ccccc1CSc1nc(N)cc(N)n1 | -10 | -6 | 0 | 1 | nt | 0 | nt
Cc1ccc2nc(NC(=O)c3ccc(Br)o3)sc2c1 | -103 | -277 | 0 | -149 | -1 | 2 | -284
COCCN=c1scc(-c2ccco2)n1/N=C/c1ccc(O)c(O)c1O | 0 | -15 | 0 | -21 | 6 | 1 | nt
CC(C)CC(=O)Nc1ccc2oc(-c3ccncc3)nc2c1 | -38 | -32 | 0 | -70 | 4 | -5 | nt
COCCn1c(SCC(=O)NNC(=O)c2cc(Cl)ccc2OC)nnc1-c1ccncc1 | 2 | 19 | 0 | -4 | -1 | -3 | nt
O=C(NCCOc1ccccc1)C1CCC(=O)N(CCCN2CCCC2=O)C1 (stereo not given) | 2 | 18 | 0 | -34 | -3 | 0 | nt
Cc1ccccc1C(=O)Nc1ccc2c(c1)CCCN2C(=O)c1cccs1 | -52 | i | 0 | 24 | 2 | 1 | i
Cc1sc(NC(=O)c2ccco2)c(C(c2cccnc2)N2CCC(C)CC2)c1C (stereo not given) | 36 | 36* | 1 | 5 | -3 | 1 | -12
COCCn1c(SCC(=O)NCc2ccccc2)nc2ccccc21 | -5 | -18 | 0 | -13 | 2 | 1 | nt
CC(=O)c1ccc(N2CCN(c3ccnc4cc(Cl)ccc34)CC2)cc1 | 40 | 42* | 1 | -8 | 2 | 9 | 1
Nc1ccc(N2CCCCC2)c(S(=O)(=O)Nc2ccccc2Cl)c1 | 7 | -4 | 0 | -11 | 3 | 4 | nt
Cc1cc(Cl)ccc1NC(=O)c1ccc2c(c1)OCO2 | -81 | -89 | 1 | -74 | 0 | 0 | nt
COC(=O)c1ccc(S(=O)(=O)N2CCN(C(c3ccccc3)c3ccccc3)CC2)n1C | -7 | -9 | 0 | -5 | 2 | -1 | nt
c1ccc(Cc2nc3ccccc3[nH]2)cc1 | -12 | 4 | 0 | -5 | 5 | 0 | nt
C(=N\Nc1nc2ccccc2s1)/c1cccs1 | -137 | -327 | 0 | -176 | -5 | 3 | -304
NS(=O)(=O)c1ccc(CCNC(=O)CSc2nc3ccsc3c(=O)n2CC2CCC(C(=O)O)CC2)cc1 (stereo not given) | 3 | 36* | 0 | -37 | -3 | 0 | 10
Cc1cc(C)nc(NC2=NCC(=O)N2c2ccc(F)c(Cl)c2)n1 | 10 | 40* | 0 | -33 | 0 | -12 | 16
SMILES | Jurkat NFkB inh | 697 NFkB inh | aDG glyco act | NR2E3 ag-1 | NR2E3 ag-2 | MPTP inh | 697 NFkB conf
O=c1c2ccccc2oc2ccc(-c3ccc4cc[nH]c4c3)cc12 | -3 | -498 | 0 | -119 | nt | 0 | i
O=C(N/N=C/c1ccc(Cl)c([N+](=O)[O-])c1)c1cnccn1 | 8 | -2 | 0 | -15 | -1 | 0 | nt
COC(=O)c1cc(C(=O)c2ccc(Cl)cc2)n2c(=O)/c(=C\N(C)C)sc12 | 8 | 41* | 0 | -15 | 2 | 2 | 11
CC(=O)C1=NN(c2ccccc2)C(c2cccs2)N1c1ccc(N(C)C)cc1 (stereo not given) | 41 | 69* | 0 | -34 | 2 | 0 | 38*
Cc1ccc(-n2nc3c(=O)n(CCCC(=O)NCc4ccc(F)cc4)nc(C)c3c2C)cc1 | 21 | 39* | 0 | 26 | -2 | 1 | 5
CN[C@H]1CCc2cc(OC)c(OC)c(OC)c2-c2ccc(N(C)CC(OC)OC)c(=O)cc21 | 30 | -12 | 0 | -36 | -4 | 1 | nt
CCn1c(=O)cc(SCC(=O)N2CCOCC2)c2ccccc21 | 3 | 42* | 0 | 7 | 4 | -1 | 45*
COc1ccc(CCNC(=O)c2ccc(N3CCCCS3(=O)=O)cc2)cc1OC | 3 | -12 | 0 | -2 | 0 | 0 | nt
CCOC(=O)c1cc(NC(=O)c2ccoc2C)cc(C(=O)OCC)c1 | 10 | 37* | 0 | 7 | -4 | 2 | 19
CN(C)c1ccc(/C=N/NC(=O)c2ccccc2)cc1 | -30 | -78 | 0 | -92 | 1 | 2 | nt
O=C(CNS(=O)(=O)c1ccccc1)N1CCN(Cc2ccccc2)CC1 | 5 | -3 | 0 | -27 | 1 | 2 | nt
CCCc1ccc(-c2cc(C(=O)N3CCN(c4ccccn4)CC3)c3ccccc3n2)cc1 | -40 | -257 | 7 | -37 | -1 | 1 | -138
CC(=O)c1c(C)[nH]c(C(=O)N2CCc3ccccc3C2)c1C | 7 | 42* | 0 | 28 | -3 | -1 | 20
Cc1cc2sc(NC(=O)c3ccco3)nc2cc1Cl | -127 | -360 | 0 | -108 | 0 | 0 | -284
CCn1cc(C(=O)O)c(=O)c2cnc(N3CCN(C(=S)NC(=O)c4ccc(Cl)cc4)CC3)nc21 | 18 | 38* | nt | nt | 2 | nt | -1
CCOC(=O)/C(C#N)=C/c1cc2ccccc2nc1Cl | -1 | 14 | 0 | -32 | 2 | 0 | nt
O=C1C(c2ccnc3ccccc23)=C(O)c2ccccc21 | 1 | -338 | 0 | -141 | 0 | -1 | -298
CC(=O)c1cccc(NC(=S)NC(=O)c2ccccc2Cl)c1 | -11 | -8 | 0 | -10 | 5 | -2 | nt
CCN(CC)c1ccc(/C=C(\C#N)c2ccccn2)cc1 | -12 | -290 | 0 | -70 | 4 | 4 | -428
O=C(CCCN1C(=O)/C(=C/c2ccccc2Cl)SC1=S)NNC(=O)c1ccccc1Cl | 13 | 69* | 1 | -7 | -1 | 1 | 65*
O=C(Nc1nc2ccccc2s1)c1ccc(OCC2CCCO2)cc1 (stereo not given) | -130 | -401 | 0 | -191 | 0 | 0 | -373
